# Test results reported in ChEMBL document CHEMBL1629660, “Pharmacodynamics of tigecycline against phenotypically diverse Staphylococcus aureus isolates in a murine thigh model” (Antimicrob Agents Chemother, 2009).
# Legend:
# [1] = Tmax in neutropenic ICR mouse infected with Staphylococcus aureus ATCC 29213 at 12.5 mg/kg, sc by HPLC; assay type: ADME, organism-based; design: dose 12.5 mg/kg, route subcutaneous; settings: in vivo
# Method in brief: (§1)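 Neutropenic female ICR mice (cyclophosphamide 150 and 100 mg/kg ip, 4 days and 1 day before inoculation), both thighs inoculated im with ~10^7 CFU/ml of ATCC 29213. Single sc doses of 50, 25, 12.5 or 6.25 mg/kg. Cardiac blood taken from groups of six at 8–12 times over 0.5–24 h. Serum measured by HPLC (linear 0.05–5 µg/ml). Two-compartment fit by nonlinear least squares; AUC by trapezoidal rule.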
# [2] = Elimination half life in neutropenic ICR mouse infected with methicillin-sensitive Staphylococcus aureus ATCC 29213 at 12.5 mg/kg, sc by HPLC; assay type: ADME, organism-based; design: dose 12.5 mg/kg, route subcutaneous; settings: in vivo, read-out: beta t1/2 (converted); method in brief: as §1
# [3] = tested on: Serum; experiment: fAUC in serum of methicillin-sensitive Staphylococcus aureus ATCC 29213-infected neutropenic ICR mouse at 1.56 to 400 mg/kg, sc by HPLC; assay type: ADME, organism-based; design: dose 1.56-400 mg/kg, route subcutaneous; settings: in vivo
# [4] = tested on: Staphylococcus aureus; experiment: Antimicrobial activity against hospital-acquired methicillin-resistant Staphylococcus aureus isolate 56 infected in neutropenic ICR mouse assessed as decrease in bacterial density at 1.56 to 400 mg/kg, sc after 24 hrs; assay type: functional; settings: dose mg/kg 1.56-400; route subcutaneous
# Method in brief: (§2)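 Female ICR mice (~25 g) made neutropenic with cyclophosphamide 150 and 100 mg/kg ip, 4 and 1 days before infection. Each thigh inoculated im with 0.1 ml of ~10^7 CFU/ml from an overnight subculture. Tigecycline sc (0.2 ml) given 2 h later as single or multiple doses of 1.56–50 mg/kg, 1.56–400 mg/kg/day, 3 mice/group. Saline-injected controls. Thighs harvested at 24 h, homogenized in saline, plated on blood agar; log10 CFU change vs 0-h controls.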
# [5] = fAUC/MIC in methicillin-sensitive Staphylococcus aureus ATCC 25923-infected neutropenic ICR mouse at 80% effective exposure index; assay type: functional
# [6] = fAUC/MIC in hospital-acquired methicillin-resistant Staphylococcus aureus isolate 56-infected neutropenic ICR mouse at 80% effective exposure index; assay type: functional
# Method in brief: (§3)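 Single-dose serum PK in infected neutropenic mice (sc 6.25–50 mg/kg; HPLC; two-compartment fit; AUC by trapezoidal rule; lower doses simulated). Free fraction from ultrafiltration of spiked mouse serum, in triplicate. Free exposures divided by modal MIC and plotted against 24-h log10 CFU change with a sigmoidal Emax model; EI50, EI80 and stasis values read from the fitted curves.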
# [7] = fAUC/MIC in community acquired methicillin-resistant Staphylococcus aureus isolate 144-infected neutropenic ICR mouse at 80% effective exposure index; assay type: functional; method in brief: as §3
# [8] = fAUC/MIC in community acquired methicillin-resistant Staphylococcus aureus isolate 156-infected neutropenic ICR mouse at 80% effective exposure index; assay type: functional; method in brief: as §3
# [9] = fAUC/MIC in methicillin-sensitive Staphylococcus aureus ATCC 25923-infected neutropenic ICR mouse at stasis dose; assay type: functional; method in brief: as §3
# [10] = fAUC/MIC in hospital-acquired methicillin-resistant Staphylococcus aureus isolate 56-infected neutropenic ICR mouse at stasis dose; assay type: functional; method in brief: as §3
# [11] = tested on: Staphylococcus aureus; experiment: Antimicrobial activity against methicillin-sensitive Staphylococcus aureus ATCC 29213 infected in neutropenic ICR mouse assessed as change in bacterial load after 24 hrs; assay type: functional
# Method in brief: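 Neutropenic ICR mice had both thighs inoculated with ~10^7 CFU/ml; dosing began 2 h later. Groups of three received 1.56–400 mg/kg/day sc as single or divided doses, with saline-dosed controls. Thighs were homogenized and plated on blood agar at 24 h. Read-out was the log10 CFU/ml change relative to 0-h controls.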
# [12] = tested on: Staphylococcus aureus; experiment: Antimicrobial activity against methicillin-sensitive Staphylococcus aureus ATCC 25923 infected in neutropenic ICR mouse assessed as change in bacterial load after 24 hrs; assay type: functional; method in brief: as §2
# [13] = tested on: Staphylococcus aureus; experiment: Antimicrobial activity against hospital-acquired methicillin-resistant Staphylococcus aureus isolate 56 infected in neutropenic ICR mouse assessed as change in bacterial load after 24 hrs; assay type: functional; method in brief: as §2
# [14] = tested on: Staphylococcus aureus; experiment: Antimicrobial activity against community acquired methicillin-resistant Staphylococcus aureus isolate 156 infected in immunocompetent ICR mouse assessed as reduction in bacterial load at […] after 24 hrs; assay type: functional
# Method in brief: (§4)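 Non-neutropenic ICR mice (no cyclophosphamide). Each thigh inoculated im with 0.1 ml of ~10^8 CFU/ml. Tigecycline given sc once daily at 1.56, 3.13, 6.25 or 12.5 mg/kg starting 2 h post-infection, 3 mice/group. Thighs harvested at 24 h, homogenized, plated on blood agar; log10 CFU change vs 0-h controls.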
# [15] = tested on: Staphylococcus aureus; experiment: Antimicrobial activity against community acquired methicillin-resistant Staphylococcus aureus isolate 156 infected in immunocompetent ICR mouse assessed as reduction in bacterial load at 12.5 […] after 24 hrs; assay type: functional; method in brief: as §4
# [16] = tested on: Staphylococcus aureus; experiment: Antimicrobial activity against community acquired methicillin-resistant Staphylococcus aureus isolate 156 infected in neutropenic ICR mouse assessed as change in bacterial load at 3.13 […] after 24 hrs; assay type: functional; method in brief: as §2
# [17] = r2 for fAUC/MIC in methicillin-sensitive Staphylococcus aureus ATCC 29213-infected neutropenic ICR mouse
# [18] = r2 for fCmax/MIC in methicillin-sensitive Staphylococcus aureus ATCC 29213-infected neutropenic ICR mouse
# [19] = r2 for fT>MIC in hospital-acquired methicillin-resistant Staphylococcus aureus isolate 152-infected neutropenic ICR mouse
# [20] = r2 of fAUC/MIC in hospital-acquired methicillin-resistant Staphylococcus aureus isolate 56-infected neutropenic ICR mouse
# [21] = r2 for fT>MIC in community acquired methicillin-resistant Staphylococcus aureus isolate 144-infected neutropenic ICR mouse
# [22] = r2 for fT>MIC in community acquired methicillin-resistant Staphylococcus aureus isolate 147-infected neutropenic ICR mouse
# [23] = r2 for fT>MIC in community acquired methicillin-resistant Staphylococcus aureus isolate 156-infected neutropenic ICR mouse
# [24] = r2 of fT>MIC in methicillin-sensitive methicillin-sensitive Staphylococcus aureus ATCC 29213-infected neutropenic ICR mouse
# [25] = r2 of fCmax/MIC in hospital-acquired methicillin-resistant Staphylococcus aureus isolate 152-infected neutropenic ICR mouse
# [26] = r2 for fAUC/MIC in community acquired methicillin-resistant Staphylococcus aureus isolate 147-infected neutropenic ICR mouse
# [27] = r2 for fCmax/MIC in community acquired methicillin-resistant Staphylococcus aureus isolate 144-infected neutropenic ICR mouse
# [28] = Protein binding in methicillin-sensitive Staphylococcus aureus ATCC 29213-infected neutropenic ICR mouse serum at 6 µg/ml by HPLC; settings: read-out: PB (converted)
compound,measurement,setting,value
CN(C)c1cc(NC(=O)CNC(C)(C)C)c(O)c2c1C[C@H]1C[C@H]3[C@H](N(C)C)C(O)=C(C(N)=O)C(=O)[C@@]3(O)C(O)=C1C2=O [TIGECYCLINE],Tmax,[1],0.45 h
same,half-life,[2],10.1 h
same,fAUC,[3],200 ng·h/mL
same,CFU,[4],1.5
same,fAUC/MIC,[5],7
same,fAUC/MIC,[6],4.2
same,fAUC/MIC,[7],3.2
same,fAUC/MIC,[8],13
same,fAUC/MIC,[9],5.3
same,fAUC/MIC,[10],2.5
same,log10CFU/ml,[11],2.3
same,log10CFU/ml,[12],1.4
same,log10CFU/ml,[13],2
same,log10cfu,[14],1.8
same,log10cfu,[15],1.6
same,log10CFU/ml,[16],0.5
same,r2,[17],0.983
same,r2,[18],0.974
same,r2,[19],0.511%
same,r2,[20],0.957
same,r2,[21],0.552%
same,r2,[22],0.483%
same,r2,[23],0.894%
same,r2,[24],0.699%
same,r2,[25],0.953
same,r2,[26],0.966
same,r2,[27],0.77
same,fraction unbound,[28],0.069
